pIC50: −log10 of the molar value. Calls of active or inactive are those of the source. No cut-off for these calls is given here.
Tests used:
Assay type in all cases: functional
[1] = Antioxidant activity assessed as ABTS radical scavenging activity after 6 mins
[2] = Antioxidant activity assessed as ferric ion reducing activity using ferric-TPTZ by measuring concentration of compound with antioxidant capacity equivalent to ferrous sulfate at 0.5 mmol/L by FRAP assay
[3] = Antioxidant activity against AAPH-induced DNA breakage in Escherichia coli pBR322 at 100 uM after 1 hr using ethidium bromide staining by agarose gel electrophoresis analysis
How it was run: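 Plasmid pBR322 DNA (4 µg/mL final) exposed to AAPH (4 mM final) in phosphate buffer (8.1 mM Na₂HPO₄, 1.9 mM NaH₂PO₄, 10.0 mM EDTA), 25 µL total; samples and Trolox standard added at 100 µM in DMSO; 37 °C, 1 h. Strand breakage resolved on 1% agarose gel in Tris-acetate-EDTA, 60 V, 100 min.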

[4] = test system: Liver; test: Antioxidant activity in KM mouse liver microsomes assessed as inhibition of lipid peroxidation after 60 mins; settings: for inhibition: Microsome; for pIC50: 1 h
How it was run: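 Liver microsomes from adult male KM mice (8–12 weeks), protein by Bradford, used at 0.67 mg protein/mL with compounds at varying concentrations, 10 mM FeSO₄ and 0.1 mM ascorbic acid in 0.2 M potassium phosphate pH 7.4; 37 °C, 60 min. Stopped with 20% TCA plus 0.67% TBA, heated 100 °C 15 min, centrifuged; MDA-TBA read at 535 nm.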

[5] = test system: Radical scavenging activity; test: Antioxidant activity assessed as DPPH free radical scavenging activity after 30 mins by spectrophotometric analysis
How it was run: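 Serial dilutions of compound (100 to 3.125 µg/mL) mixed 1:1 with 0.2 mmol/L DPPH in ethanol; ethanol blank, BHT control. A515 read after 0.5 h at 25 °C; IC50 = concentration giving 50% DPPH scavenging; three replicates, mean ± SD.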

In the case of `O=[N+]([O-])c1cccc(NCn2nc(-c3ccc4c(c3)OCCO4)oc2=S)c1`, the pIC50 [1] was 5.05, the Activity [2] was over 1000 µM and the Activity [3] was “Active”. The inhibition [4] was “Active” and the pIC50 [5] was 4.42.

`S=c1oc(-c2ccc3c(c2)OCCO3)nn1CNc1cccc(Cl)c1` showed a pIC50 [1] of 5.21, an Activity [2] of 846 µM and a pIC50 [5] of 4.64.

In the case of `Fc1cccc(F)c1NCn1nc(-c2ccc3c(c2)OCCO3)oc1=S`, the pIC50 [1] was 5.48, the Activity [2] was 268 µM and the Activity [3] was “Active”. For the same compound, the inhibition [4] was “Active” and the pIC50 [5] was 4.66.

For `S=c1oc(-c2ccc3c(c2)OCCO3)nn1CNC1CCCCC1`, the pIC50 [1] was 4.73, the Activity [2] was over 1000 µM and the pIC50 [5] was 4.03.

For `S=c1oc(-c2ccc3c(c2)OCCO3)nn1CNc1ccccc1`, the pIC50 [1] was 5.29, the Activity [2] was 735 µM and the Activity [3] was “Active”. The inhibition [4] was “Active” and the pIC50 [5] was 4.49.

Compound `S=c1oc(-c2ccc3c(c2)OCCO3)nn1CNc1ccccc1Cl` has a pIC50 [1] of 5.14, an Activity [2] of 532 µM and a pIC50 [5] of 4.52.

Work on `COc1ccc(NCn2nc(-c3ccc4c(c3)OCCO4)oc2=S)cc1` yielded a pIC50 [1] of 5.23, an Activity [2] of 493 µM and a pIC50 [5] of 4.50.

`Fc1cccc(NCn2nc(-c3ccc4c(c3)OCCO4)oc2=S)c1` gave a pIC50 [1] of 5.18, an Activity [2] of 398 µM and a pIC50 [5] of 4.45.

`S=c1oc(-c2ccc3c(c2)OCCO3)nn1CNc1ccc(Cl)cc1` showed a pIC50 [1] of 5.14, an Activity [2] of 584 µM and a pIC50 [5] of 4.50.

For `S=c1oc(-c2ccc3c(c2)OCCO3)nn1CNc1ccc(Cl)cc1Cl`, the pIC50 [1] was 5.06, the Activity [2] was 593 µM and the pIC50 [5] was 4.36.

For `Fc1ccc(NCn2nc(-c3ccc4c(c3)OCCO4)oc2=S)cc1`, the pIC50 [1] was 5.19, the Activity [2] was 300 µM and the pIC50 [5] was 4.53.

Compound `S=c1oc(-c2ccc3c(c2)OCCO3)nn1CNc1ccccc1Br` has a pIC50 [1] of 4.90, an Activity [2] of 440 µM and a pIC50 [5] of 4.44.

With `Fc1cc(NCn2nc(-c3ccc4c(c3)OCCO4)oc2=S)cc(F)c1F` the pIC50 [1] was 5.53, the Activity [2] was 240 µM and the Activity [3] was “Active”. It also gave a pIC50 [4] of 3.96 and a pIC50 [5] of 4.71.

For `CCOc1ccccc1NCn1nc(-c2ccc3c(c2)OCCO3)oc1=S`, the pIC50 [1] was 5.28, the Activity [2] was 422 µM and the pIC50 [5] was 4.65.

Work on `S=c1oc(-c2ccc3c(c2)OCCO3)nn1CNc1ccc(Cl)c(Cl)c1` yielded a pIC50 [1] of 5.16, an Activity [2] of 763 µM and a pIC50 [5] of 4.44.

`S=c1[nH]nc(-c2ccc3c(c2)OCCO3)o1` gave a pIC50 [1] of 4.97, an Activity [2] of 612 µM and a pIC50 [5] of 4.19.

`COc1ccccc1NCn1nc(-c2ccc3c(c2)OCCO3)oc1=S` gave a pIC50 [1] of 5.20, an Activity [2] of 335 µM and a pIC50 [5] of 4.54.

Compound `Cc1c(C)c2c(c(C)c1O)CCC(C)(C(=O)O)O2` (stereo not given) [TROLOX] has a pIC50 [1] of 5.21, an Activity [2] of 294 µM and a pIC50 [4] of 3.74. It also gave a pIC50 [5] of 4.52.

`O=[N+]([O-])c1ccc(NCn2nc(-c3ccc4c(c3)OCCO4)oc2=S)cc1` showed a pIC50 [1] of 5.00, an Activity [2] of over 1000 µM and a pIC50 [5] of 4.32.

With `O=[N+]([O-])c1ccc(NCn2nc(-c3ccc4c(c3)OCCO4)oc2=S)c(Cl)c1` the pIC50 [1] was 5.06, the Activity [2] was over 1000 µM and the Activity [3] was “Active”. For the same compound, the inhibition [4] was “Active” and the pIC50 [5] was 4.08.

Compound `COC(=O)c1ccc2c(c1)OCCO2` has a pIC50 [1] of 4.86, an Activity [2] of over 1000 µM and a pIC50 [5] of 4.06.

With `Fc1ccccc1NCn1nc(-c2ccc3c(c2)OCCO3)oc1=S` the pIC50 [1] was 5.19, the Activity [2] was 522 µM and the pIC50 [5] was 4.43.

Compound `S=c1oc(-c2ccc3c(c2)OCCO3)nn1CNc1cccc(Br)c1` has a pIC50 [1] of 4.97, an Activity [2] of over 1000 µM and a pIC50 [5] of 4.29.

With `Cc1ccccc1NCn1nc(-c2ccc3c(c2)OCCO3)oc1=S` the pIC50 [1] was 5.46, the Activity [2] was 292 µM and the Activity [3] was “Active”. For the same compound, the inhibition [4] was “Active” and the pIC50 [5] was 4.44.

`S=c1oc(-c2ccc3c(c2)OCCO3)nn1CNc1ccc(Br)cc1` showed a pIC50 [1] of 4.83, an Activity [2] of 531 µM and a pIC50 [5] of 4.15.

Work on `S=c1[nH]nc(-c2ccccc2)o1` yielded a pIC50 [1] of 4.96, an Activity [2] of over 1000 µM and a pIC50 [5] of 4.05.

`FC(F)(F)c1cccc(NCn2nc(-c3ccc4c(c3)OCCO4)oc2=S)c1` showed a pIC50 [1] of 5.12, an Activity [2] of over 1000 µM and a pIC50 [5] of 4.45.

`FC(F)(F)c1cc(NCn2nc(-c3ccc4c(c3)OCCO4)oc2=S)cc(C(F)(F)F)c1` showed a pIC50 [1] of 5.03, an Activity [2] of over 1000 µM and a pIC50 [5] of 4.05.

`Cc1ccc(NCn2nc(-c3ccc4c(c3)OCCO4)oc2=S)cc1` showed a pIC50 [1] of 5.24, an Activity [2] of 434 µM and a pIC50 [5] of 4.60.

For `O=[N+]([O-])c1ccccc1NCn1nc(-c2ccc3c(c2)OCCO3)oc1=S`, the pIC50 [1] was 4.96, the Activity [2] was over 1000 µM and the Activity [3] was “Active”. The inhibition [4] was “Active” and the pIC50 [5] was 4.32.

With `S=c1oc(-c2ccc3c(c2)OCCO3)nn1CNc1cc(Cl)ccc1Cl` the pIC50 [1] was 5.27, the Activity [2] was 899 µM and the pIC50 [5] was 4.46.

In the case of `Cc1cc(C(C)(C)C)c(O)c(C(C)(C)C)c1` [BUTYLATED HYDROXYTOLUENE], the pIC50 [1] was 5.12, the Activity [2] was 546 µM and the pIC50 [5] was 4.36.

In the case of `CCCCCCCCCCCCCCCCNCn1nc(-c2ccc3c(c2)OCCO3)oc1=S`, the pIC50 [1] was 4.64, the Activity [2] was over 1000 µM and the pIC50 [5] was 3.97.

`FC(F)(F)c1ccccc1NCn1nc(-c2ccc3c(c2)OCCO3)oc1=S` showed a pIC50 [1] of 5.04, an Activity [2] of over 1000 µM and a pIC50 [5] of 4.17.

With `S=c1oc(-c2ccc3c(c2)OCCO3)nn1CNc1ccc(Br)cc1Br` the pIC50 [1] was 5.19, the Activity [2] was over 1000 µM and the pIC50 [5] was 4.44.
